Data: ChEMBL document CHEMBL1134737, “Synthesis and purine receptor affinity of 6-oxopurine nucleosides and nucleotides containing (N)-methanocarba-pseudoribose rings” (Bioorg Med Chem Lett, 2001)
Activity calls are given as the source filed them. No cut-off for these calls is given here.

Key:
Adenosine receptor A3 = molecular target: T1, Adenosine receptor A3 (Homo sapiens, UniProt P0DMS8); experiment: Displacement of [125I]AB-MECA from human Adenosine A3 receptor expressed in HEK293 cell membranes
T1 sequence (P0DMS8 whole entry): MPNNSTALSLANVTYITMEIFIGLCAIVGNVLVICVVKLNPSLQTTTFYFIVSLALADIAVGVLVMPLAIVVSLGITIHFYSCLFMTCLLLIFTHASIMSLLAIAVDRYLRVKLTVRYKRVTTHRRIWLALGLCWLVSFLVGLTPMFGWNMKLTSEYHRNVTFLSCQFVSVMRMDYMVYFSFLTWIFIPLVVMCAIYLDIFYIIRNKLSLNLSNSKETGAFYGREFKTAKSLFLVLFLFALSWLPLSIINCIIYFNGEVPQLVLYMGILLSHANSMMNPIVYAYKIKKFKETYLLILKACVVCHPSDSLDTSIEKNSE
In short: (§1)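 Membranes from HEK-293 cells expressing human A3 receptor; specific [125I]AB-MECA binding displaced by test ligands. Reported as Ki ± SEM or as % displacement, n = 3-5.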

HL-60 [1] = experiment: Effect on calcium mobilization in HL-60 cells at the dose of 100 uM concentration; Inactive; type: functional, cell-based; conditions: Homo sapiens
[2] = molecular target: T2, Adenosine receptor A3 (Homo sapiens) (UniProt P0DMS8); experiment: Displacement of [125I]AB-MECA from human Adenosine A3 receptor expressed in HEK293 cell membranes at 100 uM; in short: as §1
T2 sequence (whole entry): T1 sequence (P0DMS8 whole entry)

HL-60 [3] = experiment: Effect on calcium mobilization in HL-60 cells at the dose of 100 uM concentration (1 uM UTP); type: functional, Homo sapiens
[4] = molecular target: T3, Adenosine receptor A1 (Rattus norvegicus) (UniProt P25099); experiment: Displacement of [3H]R-PIA from Adenosine A1 receptor in rat brain membrane at 100 uM; type: cell membranes
T3 sequence (whole entry): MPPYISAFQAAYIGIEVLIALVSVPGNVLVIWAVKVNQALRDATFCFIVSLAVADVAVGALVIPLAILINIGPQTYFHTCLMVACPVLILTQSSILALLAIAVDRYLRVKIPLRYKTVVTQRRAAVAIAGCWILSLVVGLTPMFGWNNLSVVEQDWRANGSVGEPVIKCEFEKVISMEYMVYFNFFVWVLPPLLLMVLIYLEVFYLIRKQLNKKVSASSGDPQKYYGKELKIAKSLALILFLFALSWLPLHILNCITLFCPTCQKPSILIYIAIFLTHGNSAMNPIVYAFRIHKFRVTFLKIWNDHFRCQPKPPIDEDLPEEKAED

[5] = molecular target: Adenosine receptor A2a (Rattus norvegicus) (UniProt P30543); experiment: Displacement of [3H]-CGS- 21680 from A2A receptors in rat striatal membranes at 100 uM; type: cell membranes; conditions: Membrane
Adenosine receptor A2a (Rattus norvegicus), sequence (P30543 whole entry): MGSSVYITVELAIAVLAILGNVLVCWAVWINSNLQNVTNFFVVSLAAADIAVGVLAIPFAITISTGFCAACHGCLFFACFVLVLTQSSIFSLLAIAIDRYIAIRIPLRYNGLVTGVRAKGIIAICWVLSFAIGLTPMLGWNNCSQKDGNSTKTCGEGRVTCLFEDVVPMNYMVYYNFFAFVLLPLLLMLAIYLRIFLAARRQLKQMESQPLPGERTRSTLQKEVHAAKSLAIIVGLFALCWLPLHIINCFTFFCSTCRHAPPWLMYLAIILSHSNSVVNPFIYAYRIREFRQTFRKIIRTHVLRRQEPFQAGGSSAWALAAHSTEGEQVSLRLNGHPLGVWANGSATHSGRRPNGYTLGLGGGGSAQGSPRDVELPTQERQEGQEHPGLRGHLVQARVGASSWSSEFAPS
In short: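 Rat striatal membranes as A2A receptor source; displacement of specific [3H]CGS 21680 binding. Reported as Ki ± SEM or as % displacement, n = 3-6.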

Adenosine receptor A1 = molecular target: T4, Adenosine receptor A1 (Rattus norvegicus, UniProt P25099); experiment: Displacement of [3H]R-PIA binding to Adenosine A1 receptor in rat brain membrane; type: cell membranes
T4 sequence (P25099 whole entry): T3 sequence (whole entry)

Structure (SMILES) | Ki (Adenosine receptor A3) [µM] | Displacement [4] [%] | Displacement [5] [%] | other results
O=P(O)(OC[C@@]12C[C@@H]1[C@@H](n1cnc3c(O)ncnc31)[C@H](O)[C@@H]2O)OP(=O)(O)OC[C@@]12C[C@@H]1[C@@H](n1cnc3c(O)ncnc31)[C@H](O)[C@@H]2O | 21.6 | – | – | Activity (HL-60 [1]): inactive
Nc1nc(O)c2ncn([C@H]3[C@H](O)[C@H](O)[C@]4(COP(=O)(O)OP(=O)(O)OP(=O)(O)O)C[C@H]34)c2n1 | – | – | – | Displacement [2]: < 10%; Activity (HL-60 [3]): 53%
Nc1nc(O)c2ncn([C@H]3[C@H](O)[C@H](O)[C@]4(CO)C[C@H]34)c2n1 | 20.5 | < 10 | < 10 | –
CNC(=O)[C@@]12C[C@@H]1[C@@H](n1cnc3c(O)ncnc31)[C@H](O)[C@@H]2O | – | < 10 | < 10 | –
OC[C@@]12C[C@@H]1[C@@H](n1cnc3c(O)ncnc31)[C@H](O)[C@@H]2O | – | < 10 | < 10 | –
CCCCn1c(=O)c2c(ncn2[C@H]2[C@H](O)[C@H](O)[C@]3(CO)C[C@H]23)n(CCCC)c1=O | 4.35 | – | < 10 | Ki (Adenosine receptor A1): 2.97 µM
CCCCn1c(=O)c2c(ncn2[C@H]2[C@H](O)[C@H](O)[C@]3(C(=O)NC)C[C@H]23)n(CCCC)c1=O | 1.86 | – | < 10 | Ki (Adenosine receptor A1): 24.4 µM
O=P(O)(O)OC[C@@]12C[C@@H]1[C@@H](n1cnc3c(O)ncnc31)[C@H](O)[C@@H]2O | – | – | – | Activity (HL-60 [1]): inactive
CCCCn1c(=O)c2c(ncn2[C@H]2[C@H](O)[C@H](O)[C@]3(OP(=O)(O)OP(=O)(O)OP(=O)(O)O)C[C@H]23)n(CCCC)c1=O | – | – | – | Displacement [2]: < 10%
CNC(=O)[C@@]12C[C@@H]1[C@@H](n1cnc3c(=O)[nH]cnc31)[C@H](O)[C@@H]2O | 28.8 | – | – | –
